Source: PubChem (Broad Institute)
Only a selection was taken, and hits are over-represented in it overall.
IDH1 R132H inh = IDH1 R132H (human) inhibition; O75874; IDH1 R132H reductase, diaphorase/resazurin fluorescence, 60 min; inhibition, % at 10 µM; 0.18% of 70,000 active; AID 624101; in the data active = inhibition above about 34%;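 note: 0% = DMSO and 100% = no enzyme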
Pf Dd2 growth = inhibitors of Plasmodium falciparum Dd2 growth. AID 1159554. 2.3% of 94,000 active. P. falciparum Dd2 growth, SYBR Green, 72 h; stronger effect = lower value. activity change, % at 10 µM; in the data active = activity change below about -80%
GASC1 inh = blocks human GASC-1 (KDM4C) demethylase activity | Q9H3R0 | GST-KDM4C 2-372, H3K9me3 peptide, LANCE TR-FRET | inhibition, % at 12.5 µM | 0.15% of 96,000 active;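 active = mean replicate inhibition above about 25%, with at least 55% of replicates also reaching it, limit read from the data, passing the limit was not always enough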
Target sequence (Q9H3R0 2-372 limits assumed): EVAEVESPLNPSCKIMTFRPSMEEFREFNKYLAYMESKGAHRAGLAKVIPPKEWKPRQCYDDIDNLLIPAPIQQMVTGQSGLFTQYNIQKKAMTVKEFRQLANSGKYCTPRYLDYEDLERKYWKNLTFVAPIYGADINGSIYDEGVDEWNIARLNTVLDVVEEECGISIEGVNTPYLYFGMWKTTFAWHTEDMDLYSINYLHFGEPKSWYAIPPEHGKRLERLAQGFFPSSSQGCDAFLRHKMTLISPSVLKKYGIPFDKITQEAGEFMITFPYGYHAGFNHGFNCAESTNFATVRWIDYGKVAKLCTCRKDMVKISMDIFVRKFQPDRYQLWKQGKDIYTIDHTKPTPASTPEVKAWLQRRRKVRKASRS
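reagent = H3K9me3 peptide substrate, Fe(II), 2-oxoglutarate | system = GST-tagged GASC-1 (JMJD2C) catalytic fragment, aa 2-372 | amount = enzyme final amount 10 nM | read-out = Fall in 671/618 emission ratio as inhibition | medium = HEPES buffer, pH 7.5, plus ascorbate | schedule = 30 min reaction, 60 min detection, RT | measured by = LANCE TR-FRET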
Starred values were filed as active, the others as inactive; / = no result given; ! = a repeat was not active.

SMILES | IDH1 R132H inh | Pf Dd2 growth | GASC1 inh
O=C(NC1CCCCC1)[C@@H]1[C@@H](CO)[C@@H]2Cn3c(cccc3=O)[C@@H]2N1CCc1ccccc1 | / | 0 | 1
O=C(C1CCCC1)N1C[C@@H]2N[C@H](C1)C2c1ccc(-c2cncnc2)cc1 (stereo not given in full) | / | -9 | 1
C[C@H](CO)N1C[C@H](C)[C@@H](CN(C)C(=O)C2CCCCC2)OCCCC[C@H](C)Oc2ccc(NC(=O)Nc3cccc4ccccc34)cc2C1=O | / | -6 | 0
COc1ccc(CN(C)C[C@H]2OCCCC[C@H](C)Oc3ccc(NS(=O)(=O)c4ccc(OC)cc4)cc3C(=O)N([C@H](C)CO)C[C@@H]2C)cc1 | 10 | -24 | 1
CN(C)C(=O)c1ccc(-c2ccc(C3[C@@H]4CN(Cc5ccc6c(c5)OCO6)C[C@H]3N4)cc2)cc1 (stereo not given in full) | / | -82*! | 2
C=C1C(=O)O[C@H]2C1[C@H](OC(=O)/C(=C/CO)COC(=O)/C(C)=C/CO)CC(=C)[C@@H]1CC(=O)[C@@H](C)[C@@H]12 (stereo not given in full) | 3 | / | /
C[C@@H]1CN([C@H](C)CO)S(=O)(=O)c2ccc(C#Cc3ccccc3)cc2O[C@@H]1CN(C)C(=O)C1CC1 | 1 | -82* | 0
C/C=C/c1ccc2c(c1)O[C@@H](CN(C)C(=O)Cc1cccnc1)[C@H](C)CN([C@@H](C)CO)S2(=O)=O | 46* | 21 | 6
C[C@@H]1CN([C@@H](C)CO)C(=O)c2cc(NC(=O)Nc3ccc4c(c3)OCO4)ccc2O[C@@H](C)CCCCO[C@@H]1CN(C)CC1CCCCC1 | 1 | -79 | /
Cc1ccccc1S(=O)(=O)N1CCCCN2[C@@H](CO)[C@@H](c3ccc(-c4ccccc4)cc3)[C@@H]2C1 | / | -75 | /
COc1ccc(NC(=O)Nc2ccc3c(c2)C(=O)N([C@@H](C)CO)C[C@H](C)[C@H](CN(C)Cc2ccncc2)O3)cc1 | 0 | 19 | -1
CO[C@@H]1CN(C)C(=O)c2cc(NS(C)(=O)=O)ccc2OC[C@H](C)N(S(C)(=O)=O)C[C@H]1C | 0 | 16 | 0
COc1ccc(C#Cc2ccc3c(c2)[C@H]2[C@H](CCN2Cc2ccncc2)[C@@H](CO)N3)cc1 | / | -92* | 3
C[C@@H]1CN([C@@H](C)CO)C(=O)c2cc(NS(=O)(=O)c3ccccc3)ccc2O[C@@H](C)CCCCO[C@H]1CN(C)S(=O)(=O)c1cn(C)cn1 | -7 | 36 | 0
C[C@H](CO)N1C[C@H](C)[C@H](CN(C)Cc2ccc(-c3ccccc3)cc2)Oc2c(NC(=O)c3ccc(-c4nccs4)cc3)cccc2C1=O | 1 | -52 | -10
C[C@H](NC(=O)C[C@H]1C=C[C@@H](NC(=O)Nc2ccc3c(c2)OCO3)[C@@H](CO)O1)c1ccccc1 | / | -3 | 2
C[C@@H]1CN([C@H](C)CO)C(=O)c2cc(C#Cc3ccncc3)cnc2O[C@@H]1CN(C)C(=O)c1ccccc1F | 36* | -3 | 4
CCCNC(=O)N1CC2(CCN(C(=O)CN(C)C)CC2)c2c(n(C)c3cc(OC)ccc23)[C@H]1CO | / | -88* | 1
CO[C@@H]1CN(C)C(=O)c2ccc(NC(=O)Nc3cc(F)ccc3F)cc2OC[C@H](C)NC[C@H]1C | 0 | -17 | 1
Cc1ccccc1S(=O)(=O)N(C)C[C@H]1OCc2ccccc2-c2ccccc2C(=O)N([C@@H](C)CO)C[C@H]1C | -4 | -87* | 1
COCC#Cc1cnc2c(c1)C(=O)N([C@H](C)CO)C[C@H](C)[C@H](CN(C)C(=O)c1cccnc1)O2 | 3 | 30 | 0
CN(C)CC(=O)N1[C@H](CO)[C@H](c2ccccc2-c2cccc(C(=O)N(C)C)c2)[C@@H]1C#N | / | -3 | 4
C[C@@H]1CN([C@@H](C)CO)C(=O)c2cc(NC(=O)Nc3ccc4c(c3)OCO4)ccc2O[C@@H](C)CCCCO[C@H]1CN(C)C(=O)Cc1ccccc1 | / | -6 | 0
CO[C@@H]1CN(C)C(=O)c2ccc(NC(C)=O)cc2OC[C@H](C)N(CCC(F)(F)F)C[C@@H]1C | 0 | 32 | 0
C[C@@H]1CN([C@H](C)CO)C(=O)c2cc(NC(=O)C3CC3)ccc2O[C@@H]1CN(C)CC1CCCCC1 | 1 | 34 | 0
SMILES | IDH1 R132H inh | Pf Dd2 growth | GASC1 inh
COc1ccc(NC(=O)Nc2ccc3c(c2)C(=O)N([C@H](C)CO)C[C@H](C)[C@H](CN(C)Cc2ccc(Cl)c(Cl)c2)OCCCC[C@H](C)O3)cc1 | 1 | 14 | 0
OC[C@@H]1[C@@H](c2ccccc2)C2(CN(CC3CC3)C2)N1Cc1ccc(F)cc1 | / | -88* | 2
C[C@H]1CN([C@@H](C)CO)C(=O)c2c(c3ccccc3n2C)-c2ccccc2CO[C@H]1CN(C)C(=O)Cc1ccccc1 | 0 | -70 | -1
C[C@H]1CN([C@@H](C)CO)C(=O)c2c(c3ccccc3n2C)-c2ccccc2CO[C@H]1CN(C)C(=O)Nc1ccccc1C(F)(F)F | / | -84* | -4
Cc1[nH]cnc1/C=N/NC(=O)CCCCC(=O)NO | -1 | / | /
C[C@@H]1CN([C@H](C)CO)C(=O)c2c(c3ccccc3n2C)-c2ccccc2CO[C@H]1CN(C)C(=O)Nc1ccccc1C(F)(F)F | / | -45 | 1
C[C@@H]1CN([C@@H](C)CO)C(=O)c2cc(NC(=O)Nc3ccc4c(c3)OCO4)ccc2O[C@@H](C)CCCCO[C@H]1CN(C)C(=O)Nc1cccc2ccccc12 | 0 | -42 | 1
C[C@H](CO)N1C[C@H](C)[C@H](CN(C)C(=O)c2ccccc2F)Oc2ncc(C#Cc3cccc(F)c3)cc2C1=O | 0 | -77 | -1
CO[C@H]1CN(C)C(=O)c2cc(NC(=O)Nc3ccc(Cl)c(Cl)c3)ccc2OC[C@H](C)NC[C@H]1C | / | -84* | -2
COc1ccccc1NC(=O)Nc1ccc2c(c1)C(=O)N(C)C[C@@H](OC)[C@H](C)CN(Cc1ccccc1Cl)[C@H](C)CO2 | 0 | -67 | 1
COc1ccc(NC(=O)Nc2ccc3c(c2)C(=O)N([C@H](C)CO)C[C@H](C)[C@H](CN(C)Cc2ccc(Cl)c(Cl)c2)OCCCC[C@@H](C)O3)cc1 | / | -44 | -2
C[C@@H]1CN([C@@H](C)CO)C(=O)c2cc(NC(=O)Nc3ccc(C(F)(F)F)cc3)ccc2O[C@@H](C)CCCCO[C@H]1CN(C)C(=O)C1CCCCC1 | / | -68 | 0
CCCNC(=O)N1[C@H](C#N)[C@H](c2ccc(-c3ccccc3F)cc2)[C@@H]1CO | / | -87* | /
CCCNC(=O)N1[C@H](C#N)[C@H](c2ccc(-c3ccccc3F)cc2)[C@H]1CO | / | -88* | 3
CCCC#Cc1ccc([C@H]2[C@H]3CN(S(=O)(=O)Cc4ccccc4)CCCCN3[C@H]2CO)cc1 | / | -5 | -2
COc1ccc(C#Cc2ccc3c(c2)[C@@H]2[C@@H](CCN2C(=O)c2ccncc2)[C@@H](CO)N3)cc1 | / | -68 | 1
COc1ccc(CN2C[C@@H](C)[C@@H](OC)CN(C)C(=O)c3cc(NC(=O)c4nc5ccccc5s4)ccc3OC[C@H]2C)cc1 | -1 | -79 | 0
C[C@H]1CCCCO[C@@H](CN(C)CC2CCCCC2)[C@@H](C)CN([C@@H](C)CO)C(=O)c2cc(NC(=O)Nc3cccc4ccccc34)ccc2O1 | / | -83* | -2
COc1ccc2c3c([nH]c2c1)[C@@H](CO)N(C(=O)Nc1ccccc1F)CC31CCN(C(C)=O)CC1 | / | -12 | 0
